Assay results: ChEMBL document CHEMBL1177876, “Design and synthesis of 10-alkoxy-5, 6-dihydro-triazolo[4,3-d]benzo[f][1,4]oxazepine derivatives with anticonvulsant activity” (Eur J Med Chem, 2010)
Active and inactive are the calls of the source.

Columns and labels:
[1] = test system: Mus musculus; assay: Anticonvulsant activity in mouse assessed as protection against maximal electroshock-induced seizures at 100 mg/kg, ip measured after 0.5 hrs; type: functional, organism-based; parameters: dose 100 mg/kg
Outline: (§1)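 Phase-I MES screen in KunMing mice, 18–22 g. Compounds dissolved in DMSO and given i.p. at 30, 100 or 300 mg/kg. The MES test followed the NIH ADD protocol and was read at 0.5 h and 4 h after dosing. Six mice per group, scored as number protected/number tested.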

[2] = test system: Mus musculus; assay: Anticonvulsant activity in mouse assessed as protection against maximal electroshock-induced seizures at 300 mg/kg, ip measured after 4 hrs; type: functional, organism-based; parameters: dose 300 mg/kg; outline: as §1
[3] = test system: Mus musculus; assay: Anticonvulsant activity in mouse assessed as protection against maximal electroshock-induced seizures at 100 mg/kg, ip measured after 4 hrs; type: functional, organism-based; parameters: dose 100 mg/kg; outline: as §1
[4] = test system: Mus musculus; assay: Anticonvulsant activity in mouse assessed as protection against maximal electroshock-induced seizures at 30 mg/kg, ip measured after 4 hrs; type: functional, organism-based; parameters: dose 30 mg/kg; outline: as §1
[5] = test system: Mus musculus; assay: Anticonvulsant activity in mouse assessed as protection against maximal electroshock-induced seizures at 10 mg/kg, ip measured after 4 hrs; type: functional, organism-based; parameters: dose 10 mg/kg
[6] = test system: Mus musculus; assay: Anticonvulsant activity in ip dosed mouse assessed as protection against maximal electroshock-induced seizures; type: functional
Outline: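 KunMing mice, 18–22 g, compounds in DMSO, given i.p. at a range of doses, groups of 10. MES test per NIH ADD program. Read-out was seizure protection, with at least three points in the 10–90% range.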

[7] = test system: Mus musculus; assay: Anticonvulsant activity in mouse assessed as protection against maximal electroshock-induced seizures at 30 mg/kg, ip measured after 0.5 hrs; type: functional, organism-based; parameters: dose 30 mg/kg; outline: as §1
[8] = Neurotoxicity in ip dosed mouse assessed as time spent on rotarod by rotarod test; type: toxicity, organism-based; conditions: in vivo
Outline: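 Rotarod neurotoxicity in KunMing mice, 18–22 g, compounds in DMSO given i.p. Mice were pretrained on a 3.2 cm diameter rod at 10 rpm. Toxicity was defined as failure to stay on the rod for at least 1 min in each trial.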

[9] = species on record: Mus musculus; assay: Protective index, ratio of TD50 for mouse by rotarod test to ED50 for mouse by MES test; type: functional
[10] = test system: Mus musculus; assay: Anticonvulsant activity in mouse assessed as protection against maximal electroshock-induced seizures at 10 mg/kg, ip measured after 0.5 hrs; type: functional, organism-based; parameters: dose 10 mg/kg
[11] = test system: Mus musculus; assay: Anticonvulsant activity in mouse assessed as pentylenetetrazole-induced clonic seizures at 30 mg/kg, ip administered 30 mins before pentylenetetrazole challenge measured after 0.5 hrs; type: functional; conditions: route intraperitoneal
[12] = test system: Mus musculus; assay: Anticonvulsant activity in mouse assessed as pentylenetetrazole-induced tonic seizures at 30 mg/kg, ip administered 30 mins before pentylenetetrazole challenge measured after 0.5 hrs; type: functional; conditions: route intraperitoneal
[13] = test system: Mus musculus; assay: Anticonvulsant activity in mouse assessed as isoniazid-induced clonic seizures at 30 mg/kg, ip administered 30 mins before isoniazid challenge measured after 1 hr; type: functional; conditions: route intraperitoneal
[14] = test system: Mus musculus; assay: Anticonvulsant activity in mouse assessed as isoniazid-induced tonic seizures at 30 mg/kg, ip administered 30 mins before isoniazid challenge measured after 1 hr; type: functional; conditions: route intraperitoneal
[15] = test system: Mus musculus; assay: Anticonvulsant activity in mouse assessed as 3-mercaptopropionic acid-induced clonic seizures at 30 mg/kg, ip administered 30 mins before 3-mercaptopropionic acid challenge measured after 0.5 hrs; type: functional; conditions: route intraperitoneal
Outline: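 Mice, 10 per group, dosed i.p. with 30 mg/kg. 30 min later they received 3-mercaptopropionic acid 60 mg/kg sc in saline. Each mouse was observed alone for 0.5 h for seizures.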

[16] = test system: Mus musculus; assay: Anticonvulsant activity in mouse assessed as 3-mercaptopropionic acid-induced tonic seizures at 30 mg/kg, ip administered 30 mins before 3-mercaptopropionic acid challenge measured after 0.5 hrs; type: functional; conditions: route intraperitoneal
Outline: (§2)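 KunMing mice (18–22 g) in groups of 10 received the test agent, dissolved in DMSO, i.p. 30 min before challenge. The challenge was 3-mercaptopropionic acid, 60 mg/kg in saline, given s.c. Mice were then held in individual cages and observed for 0.5 h for seizures and death.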

[17] = test system: Mus musculus; assay: Anticonvulsant activity in mouse assessed as 3-mercaptopropionic acid-induced death at 30 mg/kg, ip administered 30 mins before 3-mercaptopropionic acid challenge measured after 0.5 hrs; type: functional; conditions: route intraperitoneal; outline: as §2
[18] = test system: Mus musculus; assay: Anticonvulsant activity in mouse assessed as thiosemicarbazide-induced clonic seizures at 30 mg/kg, ip administered 30 mins before thiosemicarbazide challenge measured after 2.5 hrs; type: functional; conditions: route intraperitoneal
Outline: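 Thiosemicarbazide challenge, 50 mg/kg i.p., given 30 min after 30 mg/kg i.p. test compound. Mice, 10 per group, were caged individually and observed for 2.5 h. Clonic and tonic seizures and lethality were recorded.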

[19] = test system: Mus musculus; assay: Anticonvulsant activity in mouse assessed as thiosemicarbazide-induced tonic seizures at 30 mg/kg, ip administered 30 mins before thiosemicarbazide challenge measured after 2.5 hrs; type: functional; conditions: route intraperitoneal
Outline: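 Mice (KunMing, 18–22 g, n = 10 per group) were pretreated i.p. with compound in DMSO. After 30 min, thiosemicarbazide was given at 50 mg/kg i.p. Animals were caged individually and observed for 2.5 h, and the number of clonic seizures, tonic seizures and deaths was recorded.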

[20] = test system: Mus musculus; assay: Anticonvulsant activity in mouse assessed as bicuculline-induced clonic seizures at 30 mg/kg, ip administered 30 mins before bicuculline challenge measured after 0.5 hrs; type: functional; conditions: route intraperitoneal
Outline: (§3)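 Bicuculline 2.7 mg/kg sc, injected 15–45 min after preparation, given 30 min after 30 mg/kg i.p. test compound. Mice, 10 per group, were isolated and watched for at least 30 min for clonic and tonic seizures and lethality.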

[21] = test system: Mus musculus; assay: Anticonvulsant activity in mouse assessed as bicuculline-induced tonic seizures at 30 mg/kg, ip administered 30 mins before bicuculline challenge measured after 0.5 hrs; type: functional; conditions: route intraperitoneal; outline: as §3

Row | SMILES | Activity [1] | Activity [2] | Activity [3] | Activity [4] | Activity [5] | ED50 [6] [mg/kg] | TD50 [8] [mg/kg] | PI [9] | further results
1 | CCOc1ccc2c(c1)-c1nncn1CCO2 | Active | inactive | inactive | inactive | inactive | > 100 |  |  | 
2 | c1ccc(COc2ccc3c(c2)-c2nncn2CCO3)cc1 | Active | inactive | inactive | inactive | inactive | 16.4 | 76 | 4.6 | Activity [7]: Active
3 | CCCCCCOc1ccc2c(c1)-c1nncn1CCO2 | Active | inactive | inactive | inactive | inactive | 10 | 60 | 6 | Activity [10]: Active
4 | CCCOc1ccc2c(c1)-c1nncn1CCO2 | Active | inactive | inactive | inactive | inactive | 19 | 54.8 | 2.9 | 
5 | Fc1ccccc1COc1ccc2c(c1)-c1nncn1CCO2 | Active | inactive | inactive | inactive | inactive | 18 | 91.3 | 5.1 | Activity [7]: Active
6 | Brc1ccccc1COc1ccc2c(c1)-c1nncn1CCO2 | Active | inactive | inactive | inactive | inactive | 41.7 | 110 | 2.6 | 
7 | Brc1ccc(COc2ccc3c(c2)-c2nncn2CCO3)cc1 | Active | inactive | inactive | inactive | inactive | > 100 |  |  | 
8 | Fc1ccc(COc2ccc3c(c2)-c2nncn2CCO3)cc1 | Active | inactive | inactive | inactive | inactive | 27.4 | 63.4 | 2.3 | 
9 | Clc1cccc(COc2ccc3c(c2)-c2nncn2CCO3)c1 | Active | inactive | inactive | inactive | inactive | 82.2 | 127 | 1.5 | 
10 | COc1ccc(COc2ccc3c(c2)-c2nncn2CCO3)cc1 | Active | inactive | inactive | inactive | inactive | > 100 |  |  | 
11 | CCCCCCCOc1ccc2c(c1)-c1nncn1CCO2 | Active | inactive | inactive | inactive | inactive | 6.9 | 65.7 | 9.5 | Activity [7]: Active; Activity [10]: Active; Activity [11]: 80%; Activity [12]: 0%; Activity [13]: 0%; Activity [14]: 0%; Activity [15]: 100%; Activity [16]: 0%; Activity [17]: 20%; Activity [18]: 100%; Activity [19]: 30%; Activity [20]: 100%; Activity [21]: 0%
